Laboratory results published in ChEMBL document CHEMBL3875191, “Enhanced potency of bivalent small molecule gp41 inhibitors” (Bioorg Med Chem, 2017).
The source made the active and inactive calls. The rule behind the calls is not given here.

Legend:
[1] = Ratio of Kd for wild type HIV-1 Fe2(env2.0)3 peptide model of gp41 hydrophobic pocket assessed as dissociation constant for first binding interaction to Ka for wild type HIV-1 Fe2(env2.0)3 peptide model of gp41 hydrophobic pocket assessed as association constant for first binding interaction; parameters: species or system Human immunodeficiency virus 1
[2] = Cytotoxicity against human HL2/3 cells assessed as decrease in cell viability by alamar blue/presto blue assay; type: toxicity, cell-based
In short: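 Cell viability read with resazurin reagent (Alamar Blue or Presto Blue) under the same culture conditions as cell-cell fusion. TZM-bl targets (25,000/well, cultured overnight) with serially diluted compound, plus 50,000 HL2/3 effectors/well. 6 h in reduced-serum medium, 1% DMSO final.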

[3] = test system: Human immunodeficiency virus 1; test: Binding affinity to wild type HIV-1 Fe2(env2.0)3 peptide model of gp41 hydrophobic pocket at compound to peptide ratio of 1:1 by surface plasmon resonance assay
In short: (§1)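 CM5 chip activated with EDC/NHS then PDEA; FeII(envC)3 (bpy-HR1 peptide ending in D-Cys, 5 µM in 25 mM Tris-acetate pH 7.0) coupled by disulfide. Blocked with L-cysteine, then washed with 1 mM ferrous ammonium sulfate. Reference surface lacked receptor. Analytes run at 0.098–50 µM in 20 mM Hepes, 150 mM NaCl, pH 7.0, 1% DMSO. Association 60 s, dissociation 300 s, DMSO bracketing. Kinetics fit to Langmuir 1:1 and 1:2 models.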

[4] = (§2) Inhibition of HIV1 3B gp41-induced virus-cell fusion between HIV1 3B to MAGI cells expressing CXCR4-tropic treated 3 hrs post infection measured after 48 hrs by beta-galactosidase based chemiluminescence assay; settings: Human immunodeficiency virus 1, 3B
[5] = Inhibition of fluorescently labeled C-terminal HR2 probe peptide binding to wild type HIV-1 Fe(env2.0)3 peptide model of gp41 hydrophobic pocket at compound to protein ratio of 1:1 by fluorescence assay; parameters: species or system Human immunodeficiency virus 1
[6] = (§3) Inhibition of HIV1 gp41-induced cell-cell fusion between HXB2 viral envelope expressing human HL2/3 cells to CXCR4-tropic expressing TZM-bl cells after 6 hrs by LTR luciferase reporter gene assay; type: cell-based; settings: Human immunodeficiency virus 1, HL2/3, 6 h
In short: (§4)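 TZM-bl target cells (CD4, CCR5, CXCR4; HIV-1 LTR-driven firefly luciferase) at 25,000/well, cultured overnight, then given serially diluted inhibitor. 50,000 HL2/3 effector cells (HXB2 Env, Tat, Rev) were added and fusion ran 6 h in reduced-serum medium with 1% DMSO final. Luciferase was read, with 1% DMSO controls with and without HL2/3, in triplicate.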

[7] = (§5) Inhibition of HIV1 Ba-L gp41-induced virus-cell fusion between HIV1 Ba-L to MAGI cells expressing CCR5-tropic treated 3 hrs post infection measured after 48 hrs by beta-galactosidase based chemiluminescence assay; settings: Human immunodeficiency virus 1, Ba-L
[8] = test system: MAGI; test: as §5; settings: Human immunodeficiency virus 1
[9] = test system: MAGI; test: as §2; settings: Human immunodeficiency virus 1
[10] = Inhibition of fluorescently labeled C-terminal HR2 probe peptide binding to wild type HIV-1 Fe(env2.0)3 peptide model of gp41 hydrophobic pocket assessed as inhibition constant for first binding interaction at compound to protein ratio of 1:2 by fluorescence assay; parameters: species or system Human immunodeficiency virus 1
[11] = Inhibition of fluorescently labeled C-terminal HR2 probe peptide binding to wild type HIV-1 Fe(env2.0)3 peptide model of gp41 hydrophobic pocket assessed as inhibition constant for second binding interaction at compound to protein ratio of 1:2 by fluorescence assay; parameters: species or system Human immunodeficiency virus 1
[12] = test system: Human immunodeficiency virus 1; test: Binding affinity to wild type HIV-1 HXB2 Fe2(env2.0)3 peptide model of gp41 hydrophobic pocket at >10 uM by surface plasmon resonance assay; in short: as §1
[13] = test system: HL2/3; test: as §3; type: cell-based; settings: Human immunodeficiency virus 1; in short: as §4
[14] = test system: Human immunodeficiency virus 1; test: Binding affinity to wild type HIV-1 HXB2 Fe2(env2.0)3 peptide model of gp41 hydrophobic pocket at <10 uM by surface plasmon resonance assay; in short: as §1

SMILES	Kd [1] [µM]	CC50 [2] [µM]	RUmax [3]	IC50 [4] [µM]	Ki [5] [µM]	IC50 [6] [µM]	IC50 [7] [µM]	IC90 [8] [µM]	IC90 [9] [µM]	Ki [10] [µM]	Ki [11] [µM]	Activity [12]	IC90 [13] [µM]	Activity [14]
O=C(CCC(=O)Nc1ccc(C(=O)N[C@@H](Cc2c[nH]c3ccccc23)C(=O)O)cc1OCc1ccc(Cl)cc1)NCCOCCOCCOCCNC(=O)CCC(=O)Nc1ccc(C(=O)N[C@@H](Cc2c[nH]c3ccccc23)C(=O)O)cc1OCc1ccc(Cl)cc1	43	> 100	157	5.1	5.3 to 8.5	0.4	–	–	–	–	–	–	–	–
O=C(CCc1c[nH]c2ccccc12)NCCCCCC(=O)Nc1ccc(C(=O)N[C@@H](Cc2c[nH]c3ccccc23)C(=O)O)cc1OCc1ccc(Cl)cc1	–	> 100	93	14.3	3.4	2.2	13	26.5	27.1	–	–	–	–	–
O=C(CCc1c[nH]c2ccccc12)NCCCCCC(=O)Nc1ccc(C(=O)N[C@@H](Cc2c[nH]c3ccccc23)C(=O)O)cc1OCCc1c[nH]c2ccccc12	–	> 100	95	17.3	1.2	1.3	13.7	31.1	30.5	–	–	–	–	–
O=C(CCC(=O)Nc1ccc(C(=O)N[C@@H](Cc2c[nH]c3ccccc23)C(=O)O)cc1OCCc1c[nH]c2ccccc12)NCCOCCOCCOCCNC(=O)CCC(=O)Nc1ccc(C(=O)N[C@@H](Cc2c[nH]c3ccccc23)C(=O)O)cc1OCCc1c[nH]c2ccccc12	32	> 100	160	3.8	1 to 2.3	0.6	3.6	> 100	70	20	0.2	–	–	–
Nc1ccc(C(=O)N[C@@H](Cc2c[nH]c3ccccc23)C(=O)O)cc1OCCc1c[nH]c2ccccc12	–	> 50	59	> 50	7.2	22	> 50	> 50	> 50	–	–	Active	80	Active
Nc1ccc(C(=O)N[C@@H](Cc2c[nH]c3ccccc23)C(=O)O)cc1OCc1ccc(Cl)cc1	–	> 50	56	–	15	24	–	–	–	–	–	–	–	–
